# The source made the active and inactive calls. No cut-off for these calls is given here.
# How the values were obtained:
# HT-29 = experiment: Cytotoxicity against human HT-29 cells assessed as growth inhibition after 72 hrs by MTT assay; assay type: functional, cell-based; settings: HT-29, 72 h
# Jurkat = experiment: Cytotoxicity against human Jurkat cells assessed as growth inhibition after 72 hrs by MTT assay; assay type: functional, cell-based
# [1] = Cytotoxicity against human SEM cells assessed as growth inhibition after 72 hrs by MTT assay; assay type: functional, cell-based
# PBMC = experiment: Cytotoxicity against human resting PBMC assessed as growth inhibition after 72 hrs by MTT assay; assay type: cell-based
# Procedure, shortened: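 Healthy-donor PBMC from Lymphoprep gradient, rested overnight in RPMI-1640/10% FBS; non-adherent cells at 5 × 10^5 cells/mL without PHA, treated 72 h with varying concentrations; viability by MTT; IC50 mean ± SEM, three separate experiments.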
# CCRF-CEM = experiment: Resistance ratio of IC50 for human CEM/VBL100 cells to IC50 for human CEM cells; assay type: functional
# Procedure, shortened: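 Ratio of IC50 in resistant line to IC50 in parental line (CEMVbl-100/CEM; LoVoDoxo/LoVo), each IC50 from 72 h MTT dose–response curves, ≥3 independent experiments.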
# HeLa [2] = experiment: Induction of apoptosis in human HeLa cells assessed as increase in Bid protein expression at 1 uM after 24 hrs by Western blotting analysis; assay type: functional, cell-based
# HeLa [3] = experiment: Cell cycle arrest in human HeLa cells assessed as reduction in S phase after 24 hrs by propidium iodide staining-based flow cytometry; assay type: functional
# Procedure, shortened: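 HeLa cells in exponential growth (2.5 × 10^5) treated 24 h at various concentrations; ethanol-fixed (70%, ice-cold), lysed with RNase A/0.1% Triton X-100, PI-stained; DNA content by flow cytometry, phase percentages from DNA histograms.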
# HeLa [4] = experiment: Induction of apoptosis in human HeLa cells at 0.62 to 5 uM after 24 to 48 hrs by Annexin V/FITC staining-based flow cytometry; assay type: functional, cell-based
# Procedure, shortened: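 HeLa cells treated 24 or 48 h at indicated concentrations, then stained with annexin-V-FITC plus PI; flow cytometry with 488 nm excitation, 525 and 585 nm emission; live, early/late apoptotic and necrotic populations distinguished; means of three independent experiments.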
# HeLa [5] = experiment: Induction of apoptosis in human HeLa cells assessed as caspase activation at 2.5 uM after 48 hrs in presence of pan-caspase inhibitor z-VAD.fmk; assay type: functional, cell-based
# Procedure, shortened: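 HeLa cells given 2.5 μM compound for 48 h with or without 100 μM z-VAD.fmk pan-caspase inhibitor; viability measured; means ± SEM of three independent experiments, Student's t-test.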
# HeLa [6] = experiment: Induction of apoptosis in human HeLa cells assessed as PARP cleavage after 24 to 48 hrs by Western blotting analysis; assay type: functional, cell-based
# Procedure, shortened: (§1)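 HeLa cells treated at indicated concentrations and times; washed in cold PBS, lysed 30 min at 0 °C, cleared at 15 000 × g; 20 μg protein resolved on 7.5–15% gradient SDS-PAGE, blotted to PVDF, primary antibodies 2 h room temperature, peroxidase secondary 60 min, ECL detection; β-actin reprobe for loading.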
# HeLa [7] = experiment: Induction of apoptosis in human HeLa cells assessed as reduction in Mcl-1 protein expression at 2.5 uM after 48 hrs by Western blotting analysis; assay type: functional, cell-based; procedure, shortened: as §1
# HeLa [8] = experiment: Induction of apoptosis in human HeLa cells assessed as mitochondrial depolarization at 1 to 5 uM after 12 hrs by JC-1 staining-based flow cytometry; assay type: functional, cell-based
smiles,measurement,setting,value
C=C(Br)C(=O)Nc1ccc(/C=C/C(=O)Nc2cc(OC)c(OC)c(OC)c2)cc1,IC50,HT-29,3700 nM
same,IC50,Jurkat,410 nM
same,IC50,[1],110 nM
same,IC50,PBMC,3500 nM
same,Ratio IC50,CCRF-CEM,0.6
same,Activity,HeLa [2],inactive
same,Activity,HeLa [3],Active
same,Activity,HeLa [4],Active
same,Activity,HeLa [5],inactive
same,Activity,HeLa [6],Dose-dependent effect
same,Activity,HeLa [7],Active
same,Activity,HeLa [8],Active
